The values that follow come from ChEMBL document CHEMBL3526060, “Impact of hydrolysis-mediated clearance on the pharmacokinetics of novel anaplastic lymphoma kinase inhibitors” (Drug Metab Dispos, 2013).

Data set [1] in a line: AUC (0 to infinity) in CD-1 mouse at 2 mg/kg, iv administered as single bolus dose by LC-MS/MS analysis. To be noted: plasma. Also on record: time infinity, dose 2 mg/kg, route intravenous. Type of data set: ADME, organism-based. The essentials:
(§1)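 Single 2 mg/kg IV bolus via lateral tail vein to male CD-1 mice. Mice euthanized at 0.083–24 h, 3 per time point (27 animals); cardiac-puncture blood into heparin on ice, plasma spun at 4 °C and immediately extracted with acetonitrile/0.1% formic acid plus IS, LC-MS/MS. Noncompartmental CL = Dose/AUC0–inf, t1/2 = 0.693/k, Vss from AUMC/AUC, MRT = Vss/CL.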

Data set [2] is described as follows: Plasma clearance in CD-1 mouse at 2 mg/kg, iv administered as single bolus dose by LC-MS/MS analysis. Format: ADME, organism-based. Also noted: dose 2 mg/kg, route intravenous. The essentials: as §1
Data set [3] in a line: Mean residence time in CD-1 mouse at 2 mg/kg, iv administered as single bolus dose by LC-MS/MS analysis. Type of data set: ADME, organism-based. Also on record: dose 2 mg/kg, route intravenous. To be noted: in vivo. The essentials: as §1
Data set [4] in a line: Half life in CD-1 mouse at 2 mg/kg, iv administered as single bolus dose by LC-MS/MS analysis. Also on record: dose 2 mg/kg, route intravenous. Format: ADME, organism-based. To be noted: in vivo. The essentials:
as §1

The nature of data set [5]: Volume of distribution at steady state in CD-1 mouse at 2 mg/kg, iv administered as single bolus dose by LC-MS/MS analysis. Format: ADME, organism-based. Also on record: dose 2 mg/kg, route intravenous. The settings on record: in vivo, read-out: Vdss. The essentials:
as §1

Data set [6] in a line: In vitro half life in CD-1 mouse plasma at 0.83 uM by LC-MS/MS analysis. Format: ADME, cell-free. The essentials:
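Screening stability: compound at 0.83 µM in mouse plasma at 37 °C, up to 3 h; timed aliquots quenched into acetonitrile with tolbutamide IS, centrifuged, LC-MS/MS; half-life from depletion, CLint = (0.693/t1/2)/plasma concentration.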

Data set [7] relates to Plasma. Kind of data set: Drug metabolism in CD-1 mouse plasma assessed as hydrolysis metabolite formation rate by LC-MS/MS analysis. Type of data set: ADME, cell-free. The settings on record: for Km: read-out: Km(app). The essentials:
(§2)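 Mouse plasma depletion kinetics at 37 °C, substrate range 0.0023–5 µM, up to 3 h; samples quenched into acetonitrile/tolbutamide, LC-MS/MS. CLint per concentration from t1/2; apparent Vmax and Km fitted by nonlinear regression to Michaelis-Menten, formation rate simulated from fit; mean of two replicates.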

Data set [8] is described as follows: Drug metabolism in CD-1 mouse liver microsomes assessed as hydrolysis metabolite formation rate by LC-MS/MS analysis. Format: ADME. To be noted: for Km: read-out: Km(app). The essentials:
(§3)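 Mouse liver microsomes 0.25 mg/mL in 0.1 M phosphate pH 7.4, with or without 1 mM NADPH, substrate 0.0023–5 µM; sampling to 40 min into acetonitrile/IS, LC-MS/MS depletion. Hydrolysis Vmax/Km solved from no-NADPH incubations, then NADPH-dependent constants; metabolite formation rate simulated from fitted constants; duplicates.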
For orientation: Liver microsomes are vesicles of endoplasmic reticulum, rich in cytochrome P450 enzymes.

The nature of data set [9]: Drug metabolism in CD-1 mouse NADPH-fortified liver microsomes assessed as hydrolysis metabolite formation rate by LC-MS/MS analysis. Type of data set: ADME. The settings on record: for Km: read-out: Km(app). The essentials: as §3
The subject of data set [10] is Plasma. Kind of data set: Drug metabolism in CD-1 mouse plasma assessed as maximum intrinsic clearance for hydrolysis metabolite formation by LC-MS/MS analysis. Format: ADME, cell-free. The essentials:
as §2

A short description of data set [11]: Ratio of drug level in blood to plasma in CD-1 mouse at 1 uM treated 20 mins after amide hydrolysis inhibitor DFP challenge measured after 1 hr by LC-MS/MS analysis. Format: ADME. To be noted: whole blood. The essentials:
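Fresh whole blood pre-incubated 20 min with 100 µM DFP, warmed to 37 °C, spiked to 1 µM, incubated 1 h, then plasma separated; reference plasma spiked at 1 µM. Extracted with 6 volumes acetonitrile/IS, LC-MS/MS; ratio = reference plasma peak area / treated plasma peak area.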

Data set [12] is described as follows: Fraction unbound in CD-1 mouse liver microsomes after 7 hrs by equilibrium dialysis method. Type of data set: ADME. The essentials:
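Equilibrium dialysis of 0.25 mg/mL mouse liver microsomes in phosphate buffer against PBS, 7 h at 37 °C, 5% CO2, test compound 0.1, 0.5 or 2 µM, triplicate; LC-MS/MS; fraction unbound = buffer/microsome concentration.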

Data set [13] can be described thus: Fraction unbound in CD-1 mouse plasma after 7 hrs by equilibrium dialysis method. Type of data set: ADME, cell-free. The essentials: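 Mouse plasma pre-treated 20 min with 100 µM DFP to block hydrolysis, spiked at 0.1, 0.5 or 2 µM, equilibrium dialysis against PBS for 7 h at 37 °C, 5% CO2, triplicate; matrix-matched samples extracted with acetonitrile/IS, LC-MS/MS; fu = buffer/plasma concentration.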
For orientation: Equilibrium dialysis compares concentrations on both sides of a semipermeable membrane.

Structures are written as SMILES.

Broadly, the AUC(0-inf) is the area under the concentration-time curve extrapolated to infinity. A lower AUC(0-inf) goes with less exposure. As a reminder, the clearance is the volume of plasma or blood freed of the substance per unit of time. Low readings indicate inefficient removal, high ones efficient removal. The MRT is a mean duration of stay, worked out from the concentration-time curve. What is called half-life is how long it takes for the measured level to halve. Low values mean rapid decline, high ones slow decline. The Km is the substrate concentration at which the rate is half of its maximum. In general, fraction unbound refers to the share of the substance not bound to proteins or other matrix. As for `CC(C)NC(=O)[C@H]1CC[C@@H](n2/c(=N/C(=O)c3cc(F)cc(F)c3)[nH]c3ccc(CN4CCC(C(C)(C)O)CC4)cc32)CC1`, the AUC(0-inf) in [1] came to 0.957 µM·h. The clearance in [2] was 58.5 mL/min/kg. In addition, in data set [3], the MRT amounted to 1.28 h. In data set [4], this compound gave a half-life of 1.01 h. In [5], the Vd came out at 4.49 L/kg. This compound showed a half-life at 0.83 µM in data set [6] of 2.9 h. The “Vmax(app)” value in the data set with Plasma [7] was 3.81 pmol/min/mL; in data set [8], 5.12 pmol/min/mg; in data set [9], 143 pmol/min/mg. Besides, the Km is 0.357 µM in the data set on Plasma [7], 0.0292 µM in [8] and 0.936 µM in [9]. Moreover, the CL with Plasma [10] turned out to be 10.7 uL/min.ml. The blood plasma ratio at 1 h, 1 µM in data set [11] was determined as 0.9. The fraction unbound at 7 h is 0.53 in data set [12] and 0.046 in data set [13].

For `CC(C)NC(=O)[C@H]1CC[C@@H](n2/c(=N/C(=O)c3cccc(C(F)(F)F)c3)[nH]c3ccc(CN4CCC(C(C)(C)O)CC4)cc32)CC1`, the AUC(0-inf) in [1] was 1.2 µM·h. The clearance in data set [2] is 44.3 mL/min/kg. The MRT in data set [3] worked out at 2.92 h. In addition, the half-life in [4] is 2.2 h. Besides, in data set [5], the Vd was determined as 7.78 L/kg. The compound also showed a half-life at 0.83 µM in data set [6] of 8.5 h. Besides, the figures for the “Vmax(app)” value (with Plasma [7]; in data set [8]; in data set [9]) were 1.14 pmol/min/mL, 5.38 pmol/min/mg and 194 pmol/min/mg, respectively. Also, the figures for the Km (in the data set with Plasma [7]; in [8]; in data set [9]) were 0.68 µM, 0.261 µM and 1.95 µM, respectively. In the data set with Plasma [10], the CL is recorded as 1.68 uL/min.ml. Moreover, the blood plasma ratio at 1 h, 1 µM in [11] is 0.9. In addition, the values for the fraction unbound at 7 h in data set [12] and in data set [13] were 0.22 and 0.012, respectively.
